Like-named read-outs stand apart in the source and are kept apart here.
Experiments:
[1] = assay type: in vitro ADME, human; conditions: urine
Outline: (§1)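 Glucosamine was spiked into blank human matrix at low and high QC levels: plasma 0.020 and 1.66 μg/mL, urine 2.21 and 42.7 μg/mL, n=2. Freeze-thaw used 24 h at −20 °C, thawing at room temperature and 12 h refreezing, up to three cycles. Short-term storage was 8 h at room temperature and long-term storage up to 60 days at −20 °C. Samples were compared with fresh references and accuracy given as found versus nominal.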

[2] = assay type: in vivo, human (healthy Chinese volunteers); conditions: for Cmax: plasma
Outline: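 Open-label, randomized, parallel-group study. Thirty healthy volunteers (5 men, 5 women per group) took single oral doses of 500, 1000 or 1500 mg glucosamine sulfate, as dispersible tablets, with 250 mL water after an overnight fast. The 500 mg group continued at 500 mg t.i.d. for 7 days, with troughs on days 4–7. Heparinized plasma was taken from 0 to 24 h. Cmax came from the observed curves, other parameters from non-compartmental analysis, and group differences from ANOVA.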

[3] = cited from earlier work
[4] = assay type: in vitro ADME, human; conditions: for Stability, Accuracy (% of nominal conc.): plasma
Outline: as §1

[5] = assay type: in vivo, human (healthy Chinese volunteers); conditions: n=10; for Urine excretion (% of dose): single oral dose 1000 mg, mean±SD
[6] = before administration, Chinese volunteers, n=30
[7] = multiple doses 500 mg t.i.d., 7th day, mean±SD, n=10
[8] = single oral dose 500 mg, mean±SD, n=10
[9] = single oral dose 1000 mg, mean±SD, n=10
[10] = single oral dose 1500 mg, mean±SD, n=10
[11] = before administration, Chinese volunteers

Stability, Accuracy (% of nominal conc.) ([1]; 2.21 μg/mL, Freeze-thaw (n=3)): 106.6% | Stability, Accuracy (% of nominal conc.) ([1]; 2.21 μg/mL, Long-term after 60 d (−20 °C)): 99.2% | Stability, Accuracy (% of nominal conc.) ([1]; 2.21 μg/mL, Short-term after 8 h (25 °C)): 104.2% | Stability, Accuracy (% of nominal conc.) ([1]; 42.7 μg/mL, Freeze-thaw (n=3)): 105.3% | Stability, Accuracy (% of nominal conc.) ([1]; 42.7 μg/mL, Long-term after 60 d (−20 °C)): 103.7% | Stability, Accuracy (% of nominal conc.) ([1]; 42.7 μg/mL, Short-term after 8 h (25 °C)): 111.2% | accumulation after multiple doses ([2]; 500 mg t.i.d. for 7 consecutive days vs single dose): no significant accumulation effects | dose linearity of absorption (dose-normalized AUC and Cmax) ([2]; 1500 mg vs 500 and 1000 mg dose groups, P<0.05): non-linear absorption at higher doses | time at which peak concentration was reached ([2]; after oral administration, all dose groups): about 2 h | plasma glucosamine baseline levels, mean [2, 6]: 16.7 ± 26.9 ng/mL | plasma glucosamine baseline levels, range [2, 6]: 0 to 120 ng/mL | AUC0–10 [2, 7]: 1.02 ± 0.24 µg·h/mL | AUC0–∞ [2, 7]: 1.02 ± 0.24 µg·h/mL | AUCss [2, 7]: 1.00 ± 0.24 µg·h/mL | Css_av [2, 7]: 0.125 ± 0.031 µg/mL | Css_min [2, 7]: 0.059 ± 0.056 µg/mL | DF [2, 7]: 1.90±0.93% | MRT0–10 [2, 7]: 2.70 ± 0.34 h | Tmax [2, 7]: 1.90 ± 1.10 h | t1/2 [2, 7]: 1.41 ± 0.76 h | Cmax [2, 7]: 0.294 ± 0.076 µg/mL | time at which plasma glucosamine was eliminated to the baseline level ([2]; post-dosing): about 10 h | AUC0–10 [2, 8]: 1.42 ± 0.20 µg·h/mL | AUC0–∞ [2, 8]: 1.43 ± 0.21 µg·h/mL | MRT0–10 [2, 8]: 3.18 ± 0.71 h | Tmax [2, 8]: 2.60 ± 1.39 h | t1/2 [2, 8]: 1.17 ± 0.40 h | AUC0–10 [2, 9]: 3.37 ± 1.02 µg·h/mL | AUC0–∞ [2, 9]: 3.42 ± 1.01 µg·h/mL | MRT0–10 [2, 9]: 3.57 ± 0.24 h | Tmax [2, 9]: 2.70 ± 0.86 h | t1/2 [2, 9]: 1.32 ± 0.35 h | Cmax [2, 9]: 0.795 ± 0.280 µg/mL | AUC0–10 [2, 10]: 4.03 ± 1.28 µg·h/mL | AUC0–∞ [2, 10]: 4.18 ± 1.40 µg·h/mL | MRT0–10 [2, 10]: 3.30 ± 0.61 h | Tmax [2, 10]: 1.90 ± 0.84 h | t1/2 [2, 10]: 1.36 ± 0.94 h | Cmax [2, 10]: 0.925 ± 0.280 µg/mL | Stability, Accuracy (% of nominal conc.) ([4]; 0.020 μg/mL, Freeze-thaw (n=3)): 100.0% | Stability, Accuracy (% of nominal conc.) ([4]; 0.020 μg/mL, Long-term after 60 d (−20 °C)): 90.0% | Stability, Accuracy (% of nominal conc.) ([4]; 1.660 μg/mL, Freeze-thaw (n=3)): 105.2% | Stability, Accuracy (% of nominal conc.) ([4]; 1.660 μg/mL, Long-term after 60 d (−20 °C)): 106.6% | Stability, Accuracy (% of nominal conc.) ([4]; 1.660 μg/mL, Short-term after 8 h (25 °C)): 98.4% | stability in plasma and urine under different storage conditions ([4]; three freeze-thaw cycles, 8 h bench-top, −20 °C up to 2 months, plasma and urine): stable | urine glucosamine levels (baseline), mean [5, 11]: 4.96 ± 1.74 µg/mL | urine glucosamine levels (baseline), range [5, 11]: 2.79 to 8.07 µg/mL | Urine excretion (% of dose) ([5]; 0–3 h after dosing): 0.434±0.300% | Urine excretion (% of dose) ([5]; 0–6 h after dosing): 1.39±1.45% | Urine excretion (% of dose) ([5]; 0–10 h after dosing): 1.83±1.84% | Urine excretion (% of dose) ([5]; 0–14 h after dosing): 1.90±1.86% | Urine excretion (% of dose) ([5]; 0–24 h after dosing): 1.99±1.86%
Substance: 2-amino-2-deoxy-D-glucose [glucosamine]
plasma glucosamine baseline levels, mean value ([3]; Caucasian volunteers): 45.3 ng/mL | Endogenous level of glucosamine in human plasma ([3]; human plasma): 10 to 200 ng/mL

Reference: article PMC5760825 (Journal of Pharmaceutical Analysis, 2011)
